Results as given in ChEMBL document CHEMBL4368879, “Crystallographic and SAR analyses reveal the high requirements needed to selectively and potently inhibit SIRT2 deacetylase and decanoylase” (Medchemcomm, 2019).
Activity calls are given as the source filed them. The calls are words filed in the database; no cut-off is given here.

Assays:
[1] = biological target: T1, NAD-dependent protein deacetylase sirtuin-2 (Homo sapiens) (UniProt Q8IXJ6); test: Inhibition of recombinant SIRT2 (unknown origin) using RLIK(Ac)AMC as substrate assessed as reduction in deacetylase activity at 10 uM after 2 hrs in presence of NAD+ by fluorescence assay relative to control
T1 sequence (whole entry): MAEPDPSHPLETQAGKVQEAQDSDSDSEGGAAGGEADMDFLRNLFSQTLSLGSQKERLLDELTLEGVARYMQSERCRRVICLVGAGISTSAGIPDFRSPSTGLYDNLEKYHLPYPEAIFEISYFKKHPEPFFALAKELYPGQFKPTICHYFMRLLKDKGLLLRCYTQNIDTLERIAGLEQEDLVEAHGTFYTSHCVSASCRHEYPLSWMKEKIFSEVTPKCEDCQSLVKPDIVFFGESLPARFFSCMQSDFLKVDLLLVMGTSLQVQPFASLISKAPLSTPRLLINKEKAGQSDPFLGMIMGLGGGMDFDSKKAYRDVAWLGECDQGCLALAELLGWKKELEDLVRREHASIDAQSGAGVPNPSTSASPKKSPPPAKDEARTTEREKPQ
Summary of the method: (§1)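 Fluorogenic sirtuin assay in 25 mM Tris–HCl pH 8.0, 150 mM NaCl, 10% glycerol. Enzyme at 0.1 μM with 10 μM substrate (RLIK(Ac)AMC or ETDK(Ca)AMC) and 400 μM NAD+, 2 h at 25 °C with shaking. Reaction stopped with a trypsin plus 4 mM nicotinamide solution, then 30 min more at 25 °C. Fluorescence read on a plate reader.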

[2] = biological target: T1, NAD-dependent protein deacetylase sirtuin-2 (Homo sapiens); test: Inhibition of recombinant SIRT2 (unknown origin) using ETDK(Ca)AMC as substrate assessed as reduction in decanoylase activity at 100 uM after 2 hrs in presence of NAD+ by fluorescence assay relative to control; summary of the method: as §1
[3] = biological target: T1, NAD-dependent protein deacetylase sirtuin-2 (Homo sapiens); test: Inhibition of recombinant SIRT2 (unknown origin) using ETDK(Ca)AMC as substrate assessed as reduction in decanoylase activity at 10 uM after 2 hrs in presence of NAD+ by fluorescence assay relative to control; summary of the method: as §1
[4] = biological target: T1, NAD-dependent protein deacetylase sirtuin-2 (Homo sapiens); test: Inhibition of recombinant SIRT2 (unknown origin) using RLIK(Ac)AMC as substrate assessed as reduction in deacetylase activity at 100 uM after 2 hrs in presence of NAD+ by fluorescence assay relative to control; summary of the method: as §1
[5] = biological target: NAD-dependent protein deacylase sirtuin-5, mitochondrial (Homo sapiens) (UniProt Q9NXA8); test: Inhibition of recombinant SIRT5 (unknown origin) using RLIK(Ac)AMC as substrate assessed as reduction in deacetylase activity after 2 hrs in presence of NAD+ by fluorescence assay; summary of the method: as §1
[6] = biological target: T2, NAD-dependent protein deacetylase sirtuin-1 (Homo sapiens) (UniProt Q96EB6); test: Inhibition of recombinant SIRT1 (unknown origin) using RLIK(Ac)AMC as substrate assessed as reduction in deacetylase activity after 2 hrs in presence of NAD+ by fluorescence assay; summary of the method: as §1
T2 sequence (whole entry): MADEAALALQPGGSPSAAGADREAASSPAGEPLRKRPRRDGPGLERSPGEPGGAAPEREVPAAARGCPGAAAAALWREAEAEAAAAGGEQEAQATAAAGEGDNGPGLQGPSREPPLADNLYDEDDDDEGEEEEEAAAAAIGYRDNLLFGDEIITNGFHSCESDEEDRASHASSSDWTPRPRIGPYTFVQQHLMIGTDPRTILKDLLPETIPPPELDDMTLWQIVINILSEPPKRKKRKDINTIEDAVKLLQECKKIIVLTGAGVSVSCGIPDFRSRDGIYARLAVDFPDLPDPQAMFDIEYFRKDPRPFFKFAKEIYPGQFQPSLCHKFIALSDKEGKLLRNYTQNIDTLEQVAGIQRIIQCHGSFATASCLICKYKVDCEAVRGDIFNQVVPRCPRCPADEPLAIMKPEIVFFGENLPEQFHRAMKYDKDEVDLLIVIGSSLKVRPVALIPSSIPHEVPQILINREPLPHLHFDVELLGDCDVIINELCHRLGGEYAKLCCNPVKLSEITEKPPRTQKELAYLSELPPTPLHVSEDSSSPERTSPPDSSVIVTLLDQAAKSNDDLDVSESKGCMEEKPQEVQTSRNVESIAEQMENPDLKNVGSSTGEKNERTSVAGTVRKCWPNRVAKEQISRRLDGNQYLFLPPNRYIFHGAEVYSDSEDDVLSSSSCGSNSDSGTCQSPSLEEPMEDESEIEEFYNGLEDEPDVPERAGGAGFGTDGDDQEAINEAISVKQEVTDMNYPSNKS

[7] = biological target: T3, NAD-dependent protein deacetylase sirtuin-2 (Homo sapiens, UniProt Q8IXJ6); test: Inhibition of recombinant SIRT2 (unknown origin) using ETDK(Ca)AMC as substrate assessed as reduction in decanoylase activity after 2 hrs in presence of NAD+ by fluorescence assay; summary of the method: as §1
T3 sequence (Q8IXJ6 whole entry): T1 sequence (whole entry)

[8] = biological target: NAD-dependent protein deacylase sirtuin-6 (Homo sapiens) (UniProt Q8N6T7); test: Inhibition of recombinant SIRT6 (unknown origin) using RLIK(Ac)AMC as substrate assessed as reduction in deacetylase activity after 2 hrs in presence of NAD+ by fluorescence assay; summary of the method: as §1
[9] = biological target: T4, NAD-dependent protein deacetylase sirtuin-3, mitochondrial (Homo sapiens) (UniProt Q9NTG7); test: Inhibition of recombinant SIRT3 (unknown origin) using RLIK(Ac)AMC as substrate assessed as reduction in deacetylase activity after 2 hrs in presence of NAD+ by fluorescence assay; summary of the method: as §1
T4 sequence (whole entry): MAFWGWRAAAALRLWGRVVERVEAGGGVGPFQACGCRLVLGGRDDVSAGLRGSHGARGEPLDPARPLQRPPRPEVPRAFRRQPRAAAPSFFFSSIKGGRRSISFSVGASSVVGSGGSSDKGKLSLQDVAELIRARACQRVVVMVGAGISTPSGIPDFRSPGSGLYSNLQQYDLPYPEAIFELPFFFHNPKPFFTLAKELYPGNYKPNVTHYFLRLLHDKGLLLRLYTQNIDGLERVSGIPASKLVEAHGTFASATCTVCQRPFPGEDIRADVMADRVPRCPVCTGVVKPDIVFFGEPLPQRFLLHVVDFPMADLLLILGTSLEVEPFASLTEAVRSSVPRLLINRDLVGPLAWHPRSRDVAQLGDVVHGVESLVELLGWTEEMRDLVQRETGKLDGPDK

[10] = biological target: NAD-dependent protein deacylase sirtuin-6 (Homo sapiens) (UniProt Q8N6T7); test: Inhibition of recombinant SIRT6 (unknown origin) using ETDK(Ca)AMC as substrate assessed as reduction in decanoylase activity after 2 hrs in presence of NAD+ by fluorescence assay; summary of the method: as §1
[11] = biological target: NAD-dependent protein deacylase sirtuin-5, mitochondrial (Homo sapiens) (UniProt Q9NXA8); test: Inhibition of recombinant SIRT5 (unknown origin) using ETDK(Ca)AMC as substrate assessed as reduction in decanoylase activity after 2 hrs in presence of NAD+ by fluorescence assay; summary of the method: as §1
[12] = biological target: T4, NAD-dependent protein deacetylase sirtuin-3, mitochondrial (Homo sapiens); test: Inhibition of recombinant SIRT3 (unknown origin) using ETDK(Ca)AMC as substrate assessed as reduction in decanoylase activity after 2 hrs in presence of NAD+ by fluorescence assay; summary of the method: as §1
[13] = biological target: T2, NAD-dependent protein deacetylase sirtuin-1 (Homo sapiens); test: Inhibition of recombinant SIRT1 (unknown origin) using ETDK(Ca)AMC as substrate assessed as reduction in decanoylase activity after 2 hrs in presence of NAD+ by fluorescence assay; summary of the method: as §1
[14] = biological target: T3, NAD-dependent protein deacetylase sirtuin-2; test: Inhibition of recombinant SIRT2 (unknown origin) using RLIK(Ac)AMC as substrate assessed as reduction in deacetylase activity after 2 hrs in presence of NAD+ by fluorescence assay; summary of the method: as §1

Sequence of NAD-dependent protein deacylase sirtuin-6 (Homo sapiens) (Q8N6T7 whole entry): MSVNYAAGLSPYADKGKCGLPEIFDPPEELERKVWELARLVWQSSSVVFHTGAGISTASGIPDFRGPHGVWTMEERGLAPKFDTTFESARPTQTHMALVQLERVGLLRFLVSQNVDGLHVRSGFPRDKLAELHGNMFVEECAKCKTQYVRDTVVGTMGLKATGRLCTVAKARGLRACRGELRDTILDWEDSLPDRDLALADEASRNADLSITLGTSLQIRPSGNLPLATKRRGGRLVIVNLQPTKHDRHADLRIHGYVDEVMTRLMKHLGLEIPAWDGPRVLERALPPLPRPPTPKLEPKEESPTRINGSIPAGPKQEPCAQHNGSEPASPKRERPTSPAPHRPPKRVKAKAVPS
Sequence of NAD-dependent protein deacylase sirtuin-5, mitochondrial (Homo sapiens) (Q9NXA8 37-310 limits assumed): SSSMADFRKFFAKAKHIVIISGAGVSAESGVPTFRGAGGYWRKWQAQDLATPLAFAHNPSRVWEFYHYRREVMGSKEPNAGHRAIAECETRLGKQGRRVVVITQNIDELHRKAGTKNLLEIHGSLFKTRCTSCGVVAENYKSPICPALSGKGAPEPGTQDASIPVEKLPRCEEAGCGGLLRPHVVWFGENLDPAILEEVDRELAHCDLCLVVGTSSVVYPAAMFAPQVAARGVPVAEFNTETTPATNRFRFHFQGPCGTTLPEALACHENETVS

inhibition [1] [%]	inhibition [2] [%]	inhibition [3] [%]	inhibition [4] [%]	inhibition [5]	inhibition [6]	IC50 [7] [µM]	inhibition [8]	inhibition [9]	inhibition [10]	inhibition [11]	inhibition [12]	inhibition [13]	IC50 [14] [µM]	SMILES
72	77	72	82	inactive	inactive	17.6	inactive	inactive	inactive	inactive	inactive	inactive	0.85	Cc1cc(C)nc(SCC(=O)Nc2ccc(Sc3cccc(C(F)(F)F)c3)cc2)n1
70	65	54	76											Cc1cccc(Sc2ccc(NC(=O)CSc3nc(C)cc(C)n3)cc2)c1
50	58	18	62											Cc1cc(C)nc(SCC(=O)Nc2ccc(Sc3ccsc3)cc2)n1
65	30	5	73			62.1							6.65	Cc1cc(C)nc(SCC(=O)Nc2cccc(Sc3ccccc3)c2)n1
53		32	76											Cc1cc(C)nc(SCC(=O)Nc2cccc(COc3ccccc3)c2)n1
6	35	8	5											CC(=O)c1ccc(Sc2ccc(NC(=O)CSc3nc(C)cc(C)n3)cc2)cc1
42	60	23	67											Cc1cc(C)nc(SCC(=O)Nc2ccc(Sc3cccnc3)cc2)n1
80	80	70	85	inactive	inactive	8.33	inactive	inactive	inactive	inactive	inactive	inactive	0.7	COc1cccc(Sc2ccc(NC(=O)CSc3nc(C)cc(C)n3)cc2)c1
30	70	10	63											Cc1ccc(Sc2ccc(NC(=O)CSc3nc(C)cc(C)n3)cc2)cc1

The remaining lines, values behind:

SMILES	inhibition [1] [%]	inhibition [2] [%]	inhibition [3] [%]	inhibition [4] [%]	inhibition [5]	inhibition [6]	IC50 [7] [µM]	inhibition [8]	inhibition [9]	inhibition [10]	inhibition [11]	inhibition [12]	inhibition [13]	IC50 [14] [µM]
Cc1cc(C)nc(SCC(=O)Nc2ccc(Sc3ccc4ccccc4c3)cc2)n1	51	38	23	70										
Cc1cc(C)nc(SCC(=O)Nc2ccc([S+]([O-])c3ccccc3)cc2)n1 (stereo unspecified)	5	23	4	40										
Cc1cc(C)nc(SCC(=O)Nc2ccc(Sc3cccc4ccccc34)cc2)n1	42	58	42	53										
Cc1cc(C)nc(SCC(=O)Nc2ccc(S(=O)(=O)c3ccccc3)cc2)n1	8	18	5	50										
Cc1cc(C)nc(SCC(=O)Nc2ccc(Sc3ccc(OC(F)(F)F)cc3)cc2)n1	40	63	23	60										
Cc1cc(C)nc(SCC(=O)Nc2ccc(Sc3ccc(C(F)(F)F)cc3)cc2)n1	28	42	18	51										
COc1ccc(Sc2ccc(NC(=O)CSc3nc(C)cc(C)n3)cc2)cc1	55	58	20	65										
Cc1cc(C)nc(SCC(=O)Nc2ccc(Sc3ccccc3)cc2)n1	70	53	38	80			11.6							1.32
